Published values gathered from unrelated publications.
Protocols differ between the studies behind these lines.
Target: Serine/threonine-protein kinase TBK1 (TBK1, Homo sapiens, UniProt Q9UHD2)
Read-out: enzyme activity
Mode: inhibitor
Residues used in one study (Q9UHD2 1-729): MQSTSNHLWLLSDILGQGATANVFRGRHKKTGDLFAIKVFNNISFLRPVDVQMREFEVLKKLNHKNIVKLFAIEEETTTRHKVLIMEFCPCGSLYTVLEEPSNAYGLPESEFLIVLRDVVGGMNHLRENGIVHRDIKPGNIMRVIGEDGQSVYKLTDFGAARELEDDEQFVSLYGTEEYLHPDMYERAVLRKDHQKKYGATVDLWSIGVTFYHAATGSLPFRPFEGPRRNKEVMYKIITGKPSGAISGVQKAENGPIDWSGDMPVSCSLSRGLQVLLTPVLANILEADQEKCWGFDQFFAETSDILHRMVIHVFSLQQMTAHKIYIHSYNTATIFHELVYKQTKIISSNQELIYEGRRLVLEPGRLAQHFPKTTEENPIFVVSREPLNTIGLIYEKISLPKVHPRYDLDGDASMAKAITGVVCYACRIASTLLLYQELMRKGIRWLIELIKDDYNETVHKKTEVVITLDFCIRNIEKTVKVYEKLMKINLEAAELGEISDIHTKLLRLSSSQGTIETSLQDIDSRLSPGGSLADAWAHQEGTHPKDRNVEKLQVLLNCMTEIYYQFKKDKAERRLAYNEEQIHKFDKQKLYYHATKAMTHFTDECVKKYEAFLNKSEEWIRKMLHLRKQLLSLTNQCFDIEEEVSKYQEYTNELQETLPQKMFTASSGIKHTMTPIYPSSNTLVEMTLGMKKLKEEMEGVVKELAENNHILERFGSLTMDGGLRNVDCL

c1cc(CN2CCOCC2)cc(Nc2ncc(C3CC3)c(NCCc3c[nH]cn3)n2)c1  remaining activity (radiometric; 1 µM): 43%
O=C(Nc1cnn(-c2csc(C(=O)NC3COC3)c2)c1)Nc1c(F)cccc1Cl  remaining activity (5 µM): 98.8%
Cc1nn(CC(F)(F)F)cc1Nc1ncc(Br)c(NCCc2cnc[nH]2)n1  remaining activity (radiometric; 1 µM): 21%
CC(C)(C)C(=O)c1sc(NC2CCCCC2)nc1N  remaining activity (10 µM): 95%
COc1cc(Nc2cnc(C#N)c(O[C@H](C)CN(C)C)n2)ncc1-c1cnn(C)c1  remaining activity (radiometric; 1 µM): 71%
Nc1nc(NC2CCCCC2)sc1C(=O)c1ccccc1  remaining activity (10 µM): 88%
FC(F)c1nc2ccccc2n1-c1nc(N2CCOCC2)nc(N2CCOCC2)n1  remaining activity (10 µM): 102%
CCN(CC)c1ccc(C2=NNC(=O)CC2C)cc1[N+](=O)[O-] (stereo not shown)  remaining activity (10 µM): 104%
CC(C)(O)[C@H]1CC[C@H](Nc2ccc3ncc(-c4cccc(C(F)(F)F)c4)n3n2)CC1  remaining activity (1 µM): 102%
Cc1nn(CC(F)(F)F)cc1Nc1nccc(NCc2ccc(S(N)(=O)=O)cc2)n1  remaining activity (radiometric; 1 µM): 49%
CCCOc1ccc(OC)c(F)c1C(=O)c1ccc(C(=O)N[C@@H]2CNC[C@H]2NC(=O)c2ccc3[nH]ncc3c2)cc1  remaining activity (10 µM): 82%
CC(C)(C)c1nc(-c2cccc(NS(=O)(=O)c3c(F)cccc3F)c2F)c(-c2ccnc(N)n2)s1  remaining activity (radiometric; 1 µM): 88%
Brc1cnc(Nc2cccc(CN3CCOCC3)c2)nc1NCCc1c[nH]cn1  remaining activity (radiometric; 1 µM): 21%
